The source of these data is ChEMBL document CHEMBL4732019, “Collaborative virtual screening to elaborate an imidazo[1,2-a]pyridine hit series for visceral leishmaniasis” (RSC Med Chem, 2021).

Data set [1] can be described thus: Kinetic solubility of the compound at 200 uM incubated for 24 hrs at pH 7.4 by HPLC/UV analysis. In kind it is physicochemical. Conditions: buffer, pH 7.4, 24 h; call rule not given here. The method in brief: (§1)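 Shake-flask method: 10 mM DMSO stock diluted to 200 μM in phosphate buffer pH 2.0 or pH 7.4 (2% DMSO final). Shaken at 500 rpm, 24 h, room temperature, then filtered through polycarbonate membrane. Filtrate quantified by HPLC-UV against 1, 20 and 200 μM standards injected in duplicate.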

The nature of data set [2]: Kinetic solubility of the compound at 200 uM incubated for 24 hrs at pH 2 by HPLC/UV analysis. Conditions: buffer, pH 2, 24 h. The data set is classed as physicochemical. The method, boiled down: as §1
Data set [3] is described as follows: Drug uptake in BALB/c mouse plasma at 50 mg/kg, po measured after 24 hrs by LC/MS/MS analysis. As to conditions: in vivo. The data set is classed as ADME, organism-based.

Each structure is given as a SMILES string.

Consider `Cc1ccn2c(Nc3ccc(F)cc3)c(-c3ccccn3)nc2c1`, for which the Kinetic_solubility is below 0.5 µg/mL in data set [1] and 73 µg/mL in data set [2].

With `Cc1ccn2c(NC3CCCC3)c(-c3ccc(N(C)C)cc3)nc2c1`, the Kinetic_solubility is below 0.5 µg/mL in data set [1] and 67 µg/mL in data set [2].

Turning to `Cc1ccc2nc(-c3ccccn3)c(Nc3ccc4c(c3)OCCO4)n2c1`, the results for the Kinetic_solubility in data set [1] and in data set [2] were 8 µg/mL and 72 µg/mL, respectively.

Consider `COc1ccn2c(Nc3ccc(F)cn3)c(-c3ccccn3)nc2c1`, for which the Kinetic_solubility in data set [1] and in data set [2] was above 76 µg/mL throughout.

In the case of `COc1ccn2c(Nc3cc(F)cc(F)c3)c(-c3ccccn3)nc2c1`, the Drug uptake entry in data set [3] is “Not Active”.

Regarding `Clc1ccc2nc(-c3ccccn3)c(Nc3ccc4c(c3)OCCO4)n2c1`, the Kinetic_solubility in data set [1] was below 0.5 µg/mL; in data set [2], above 76 µg/mL.
